Experimental data as given in ChEMBL document CHEMBL1137704, “Photodynamic inactivation of Candida albicans sensitized by tri- and tetra-cationic porphyrin derivatives” (Eur J Med Chem, 2009).
Activity calls are given as the source filed them. The calls are words filed in the database; no cut-off is given here.

Columns and labels:
[1] = tested on: Candida albicans; assay: Drug uptake in Candida albicans PC31 at 10^6 CFU/ml cellular density assessed per 10^6 cells at 5 uM after 30 mins by fluorescence emission analysis; assay type: ADME, organism-based; details: in vivo, 0.5 h
How it was run: (§1)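 Stationary-phase yeast (overnight Sabouraud broth, 37 °C) washed into 10 mM PBS pH 7.0, 2 mL suspensions incubated with sensitizer in the dark at 37 °C. Cells pelleted, resuspended in 2% aqueous SDS, kept overnight at 4 °C, sonicated 30 min. Porphyrin quantified by fluorescence (exc 418, em 650 nm) against SDS calibration standards, normalized to total cell number. Three separate experiments.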

[2] = tested on: Candida albicans; assay: Phototoxicity against Candida albicans PC31 in PBS at 10^6 CFU/ml cellular density assessed as cellular inactivation at 5 uM after 30 mins irradiated with visible light for 30 mins; assay type: functional
How it was run: (§2)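 Overnight stationary-phase cells in 10 mM PBS pH 7.0 (2 mL) were dark-incubated with porphyrin for 30 min at 37 °C, then exposed to a 150 W slide-projector lamp filtered through 2.5 cm of water. Dark and light-only controls were included. Survivors were counted as CFU after serial dilution, plating in triplicate on Sabouraud agar and ~48 h at 37 °C. Three separate experiments.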

[3] = tested on: Candida albicans; assay: Drug uptake in Candida albicans PC31 at 10^6 CFU/ml cellular density assessed per 10^6 cells at 1 uM after 30 mins by fluorescence emission analysis; assay type: ADME, organism-based; details: in vivo, 0.5 h; how it was run: as §1
[4] = tested on: Candida albicans; assay: Phototoxicity against Candida albicans PC31 in PBS at 10^6 CFU/ml cellular density assessed as cellular inactivation at 5 uM after 30 mins irradiated with visible light for 5 mins; assay type: functional; how it was run: as §2
[5] = tested on: Candida albicans; assay: Drug uptake in Candida albicans PC31 at 10^7 CFU/ml cellular density assessed per 10^6 cells at 5 uM after 30 mins by fluorescence emission analysis; assay type: ADME, organism-based; details: in vivo, 0.5 h; how it was run: as §1
[6] = tested on: Candida albicans; assay: Drug uptake in Candida albicans PC31 at 10^8 CFU/ml cellular density assessed per 10^6 cells at 5 uM after 30 mins by fluorescence emission analysis; assay type: ADME, organism-based; details: in vivo, 0.5 h; how it was run: as §1
[7] = tested on: Candida albicans; assay: Phototoxicity against Candida albicans PC31 in PBS at 10^7 CFU/ml cellular density assessed as cellular inactivation at 5 uM after 30 mins irradiated with visible light for 30 mins; assay type: functional; how it was run: as §2
[8] = tested on: Candida albicans; assay: Phototoxicity against Candida albicans PC31 in PBS at 10^6 CFU/ml cellular density at 5 uM after 30 mins in dark at 37 deg C; assay type: functional, organism-based; how it was run: as §2
[9] = tested on: Candida albicans; assay: Phototoxicity against Candida albicans PC31 in PBS at 10^6 CFU/ml cellular density pretreated for 30 mins irradiated with visible light for 15 mins; assay type: functional, organism-based; how it was run: as §2

Row | Drug uptake [1] [nmol] | Drug uptake [3] [nmol] | Drug uptake [5] [nmol] | Drug uptake [6] [nmol] | SMILES | Activity [2] | Activity [4] [%] | Activity [7] [%] | Activity [8] | Activity [9]
1 | 1.48 | 0.32 | 0.12 | 0.01 | C[N+](C)(C)c1ccc(-c2c3nc(c(-c4ccc([N+](C)(C)C)cc4)c4ccc([nH]4)c(-c4ccc([N+](C)(C)C)cc4)c4nc(c(-c5ccc(C(F)(F)F)cc5)c5ccc2[nH]5)C=C4)C=C3)cc1.[I-].[I-].[I-] | >99.9994% | 99.99 | 99.9 | – | –
2 | – | 0.03 | – | – | O=S(=O)([O-])c1ccc(-c2c3nc(c(-c4ccc(S(=O)(=O)[O-])cc4)c4ccc([nH]4)c(-c4ccc(S(=O)(=O)[O-])cc4)c4ccc([nH]4)c(-c4ccc(S(=O)(=O)[O-])cc4)c4nc2C=C4)C=C3)cc1.[Na+].[Na+].[Na+].[Na+] | inactive | – | – | inactive | Dose-dependent effect
